Measured values: ChEMBL document CHEMBL2177098, “Synthesis and evaluation of novel ¹⁸F labeled 2-pyridinylbenzoxazole and 2-pyridinylbenzothiazole derivatives as ligands for positron emission tomography (PET) imaging of β-amyloid plaques” (J Med Chem, 2012)

How the values were obtained:
Type in all cases: ADME, organism-based
[1] = test system: Lung; assay: Drug uptake in ICR mouse lung at 370 kBq/100 ul, iv at 2 mins by gamma-counting analysis; conditions: in vivo
In short: (§1)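 Male ICR mice (5 weeks, about 20 g) got 18F tracer in saline (370 KBq per 100 μL) via tail vein; n = 5 per time point, killed at 2, 10, 30, 60 min. Organs weighed and γ-counted; percent dose per gram wet tissue from comparison with diluted injectate aliquots.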

[2] = test system: Kidney; assay: Drug uptake in ICR mouse kidney at 370 kBq/100 ul, iv at 30 mins by gamma-counting analysis; conditions: in vivo, 0.5 h; in short: as §1
[3] = test system: Heart; assay: Drug uptake in ICR mouse heart at 370 kBq/100 ul, iv at 30 mins by gamma-counting analysis; conditions: in vivo, 0.5 h; in short: as §1
[4] = test system: Spleen; assay: Drug uptake in ICR mouse spleen at 370 kBq/100 ul, iv at 30 mins by gamma-counting analysis; conditions: in vivo, 0.5 h; in short: as §1
[5] = test system: Blood; assay: Drug uptake in ICR mouse blood at 370 kBq/100 ul, iv at 10 mins by gamma-counting analysis; conditions: in vivo; in short: as §1
[6] = test system: Liver; assay: Drug uptake in ICR mouse liver at 370 kBq/100 ul, iv at 10 mins by gamma-counting analysis; conditions: in vivo; in short: as §1
[7] = test system: Spleen; assay: Drug uptake in ICR mouse spleen at 370 kBq/100 ul, iv at 10 mins by gamma-counting analysis; conditions: in vivo; in short: as §1
[8] = test system: Spleen; assay: Drug uptake in ICR mouse spleen at 370 kBq/100 ul, iv at 2 mins by gamma-counting analysis; conditions: in vivo; in short: as §1
[9] = test system: Lung; assay: Drug uptake in ICR mouse lung at 370 kBq/100 ul, iv at 30 mins by gamma-counting analysis; conditions: in vivo, 0.5 h; in short: as §1
[10] = test system: Liver; assay: Drug uptake in ICR mouse liver at 370 kBq/100 ul, iv at 2 mins by gamma-counting analysis; conditions: in vivo; in short: as §1
[11] = test system: Heart; assay: Drug uptake in ICR mouse heart at 370 kBq/100 ul, iv at 60 mins by gamma-counting analysis; conditions: in vivo, 1 h; in short: as §1
[12] = test system: Lung; assay: Drug uptake in ICR mouse lung at 370 kBq/100 ul, iv at 10 mins by gamma-counting analysis; conditions: in vivo; in short: as §1
[13] = test system: Lung; assay: Drug uptake in ICR mouse lung at 370 kBq/100 ul, iv at 60 mins by gamma-counting analysis; conditions: in vivo, 1 h; in short: as §1
[14] = test system: Heart; assay: Drug uptake in ICR mouse heart at 370 kBq/100 ul, iv at 2 mins by gamma-counting analysis; conditions: in vivo; in short: as §1
[15] = test system: Liver; assay: Drug uptake in ICR mouse liver at 370 kBq/100 ul, iv at 60 mins by gamma-counting analysis; conditions: in vivo, 1 h; in short: as §1
[16] = test system: Brain; assay: Drug uptake in ICR mouse brain at 370 kBq/100 ul, iv at 2 mins by gamma-counting analysis; conditions: in vivo; in short: as §1

Drug uptake [1]: 4.14 % ID/g | Drug uptake [2]: 2.17 % ID/g | Drug uptake [3]: 1.84 % ID/g | Drug uptake [4]: 1.63 % ID/g | Drug uptake [5]: 2.55 % ID/g | Drug uptake [6]: 8.5 % ID/g | Drug uptake [7]: 2.13 % ID/g | Drug uptake [8]: 3.32 % ID/g | Drug uptake [9]: 2.29 % ID/g | Drug uptake [10]: 10.48 % ID/g | Drug uptake [11]: 2.05 % ID/g | Drug uptake [12]: 2.8 % ID/g | Drug uptake [13]: 2.57 % ID/g | Drug uptake [14]: 4.66 % ID/g | Drug uptake [15]: 2.64 % ID/g | Drug uptake [16]: 7.23 % ID/g
SMILES: CNc1ccc(-c2nc3cc(OCC[18F])ccc3o2)cn1
